Data published in ChEMBL document CHEMBL4396880, “Development of Small-Molecules Targeting Receptor Activator of Nuclear Factor-κB Ligand (RANKL)-Receptor Activator of Nuclear Factor-κB (RANK) Protein-Protein Interaction by Structure-Based Virtual Screening and Hit Optimization” (J Med Chem, 2019).
Activity calls are given as the source filed them. No cut-off for these calls is given here. Bridge positions count the residues as written; N and C are the ends. Peptide text beside a SMILES is read from it.

Key:
[1] = target: T1, Tumor necrosis factor ligand superfamily member 11/11A (Mus musculus) (UniProt O35235+O35305); assay: Inhibition of RANKL-RANK protein-protein interaction in C57/BL6 mouse bone marrow macrophage assessed as suppression of M-CSF/mRANKL-induced osteoclastogenesis by measuring reduction in TRAP activity at 5 uM measured after 3 days by colorimetric assay relative to control
T1 sequence (O35305 31-625 partner limits assumed, one chain of several): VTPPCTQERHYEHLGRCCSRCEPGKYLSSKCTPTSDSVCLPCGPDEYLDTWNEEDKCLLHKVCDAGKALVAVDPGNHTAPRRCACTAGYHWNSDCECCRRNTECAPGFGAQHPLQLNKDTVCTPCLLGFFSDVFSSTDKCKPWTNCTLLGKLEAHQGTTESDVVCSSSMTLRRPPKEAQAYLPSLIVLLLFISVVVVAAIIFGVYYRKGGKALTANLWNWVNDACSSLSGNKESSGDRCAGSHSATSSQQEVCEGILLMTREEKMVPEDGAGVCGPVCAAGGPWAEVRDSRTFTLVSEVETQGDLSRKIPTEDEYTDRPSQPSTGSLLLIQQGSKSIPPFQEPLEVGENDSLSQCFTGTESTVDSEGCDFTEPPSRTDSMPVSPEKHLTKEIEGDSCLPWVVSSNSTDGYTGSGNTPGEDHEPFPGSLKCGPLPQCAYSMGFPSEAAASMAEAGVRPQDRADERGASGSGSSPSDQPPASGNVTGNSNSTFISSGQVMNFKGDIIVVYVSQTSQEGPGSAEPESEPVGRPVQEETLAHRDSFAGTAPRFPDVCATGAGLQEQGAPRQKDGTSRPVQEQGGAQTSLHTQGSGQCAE
How it was run: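 BMMs were incubated with the test compound at 5 μM, together with RANKL (50 ng/mL) and M-CSF (20 ng/mL), for 3 days. Osteoclastogenesis was then read out as tartrate-resistant acid phosphatase (TRAP) activity.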

[2] = target: T2, Tumor necrosis factor ligand superfamily member 11 (Homo sapiens, UniProt O14788); assay: Binding affinity to human RANKL by surface plasmon resonance analysis
T2 sequence (O14788 whole entry): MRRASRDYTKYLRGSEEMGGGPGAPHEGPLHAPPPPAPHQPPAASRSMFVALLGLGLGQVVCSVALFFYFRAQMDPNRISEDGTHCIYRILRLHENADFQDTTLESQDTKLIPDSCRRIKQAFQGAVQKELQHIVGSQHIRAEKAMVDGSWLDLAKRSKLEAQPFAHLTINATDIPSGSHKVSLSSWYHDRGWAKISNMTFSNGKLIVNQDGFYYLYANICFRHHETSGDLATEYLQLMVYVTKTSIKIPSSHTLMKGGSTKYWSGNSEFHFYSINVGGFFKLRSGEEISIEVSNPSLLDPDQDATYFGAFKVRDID

[3] = target: T3, Tumor necrosis factor ligand superfamily member 11 (Mus musculus, UniProt O35235); assay: Binding affinity to mouse N-terminal His6-Trx-tagged RANKL ectodomain (157 to 316 residues) expressed in Escherichia coli BL21 (DE3) by isothermal titration calorimetric assay
T3 sequence (O35235 whole entry): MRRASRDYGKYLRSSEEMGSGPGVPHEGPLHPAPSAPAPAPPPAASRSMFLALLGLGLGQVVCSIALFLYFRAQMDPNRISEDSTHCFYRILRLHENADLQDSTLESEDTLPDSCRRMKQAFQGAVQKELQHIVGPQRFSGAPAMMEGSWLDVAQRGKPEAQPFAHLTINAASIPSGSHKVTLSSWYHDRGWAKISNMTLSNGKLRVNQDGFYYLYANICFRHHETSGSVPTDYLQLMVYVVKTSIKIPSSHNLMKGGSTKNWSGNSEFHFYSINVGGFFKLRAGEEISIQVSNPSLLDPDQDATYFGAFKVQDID

[4] = Cytotoxicity against M-CSF-stimulated C57/BL6 mouse bone marrow macrophages assessed as cell viability at 10 uM measured after 2 days by MTT assay (reference value: 100%); format: cell-based; details: M-CSF-stimulated bone marrow macrophages (BMDM), read-out: Activity
[5] = target: T1, Tumor necrosis factor ligand superfamily member 11/11A (Mus musculus); assay: (§1) Inhibition of RANKL-RANK protein-protein interaction in C57/BL6 mouse bone marrow macrophage assessed as suppression of M-CSF/mRANKL-induced osteoclast differentiation by measuring decrease in nuclei number of F-actin ring formation at 5 uM supplemented with fresh medium containing compounds every 2 days for 5 to 6 days by rhodamine phalloidin/DAPI staining-based microscopic analysis; format: protein assay
[6] = target: T1, Tumor necrosis factor ligand superfamily member 11/11A (Mus musculus); assay: as §1, with “multinucleated TRAP+ cells” for “nuclei number of F-actin ring formation at 5 uM”, “TRAP” for “rhodamine phalloidin/DAPI”; format: cell-based
How it was run: (§2)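 Bone marrow macrophages were exposed to the test compound at the indicated concentrations for 5 days under M-CSF/RANKL stimulation. TRAP-positive multinucleated cells were then counted as the measure of osteoclast formation.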

[7] = target: T1, Tumor necrosis factor ligand superfamily member 11/11A (Mus musculus); assay: as §1, with “size” for “number”; format: protein assay
[8] = target: T1, Tumor necrosis factor ligand superfamily member 11/11A (Mus musculus); assay: as §1, with “multinucleated TRAP+ cells” for “nuclei number of F-actin ring formation”, “TRAP” for “rhodamine phalloidin/DAPI”; format: cell-based; how it was run: as §2

Row | Structure (SMILES) | inhibition [1] | further results
1 | Cc1cccc(C)c1NCC(Cc1c[nH]c2ccccc12)NC(=O)CCc1ccccc1 (centres undefined) | 23.1% | 
2 | Cc1ccccc1NC(=O)C(Cc1c[nH]c2ccccc12)NC(=O)CCc1ccccc1 (centres undefined) | 74.2% | 
3 | CC[C@H](C)[C@H](NC(=O)[C@H](CC(C)C)NC(=O)[C@H](Cc1ccc(O)cc1)NC(=O)[C@@H]1CSSC[C@H](NC(=O)[C@@H](N)Cc2ccc(O)cc2)C(=O)N[C@@H](CCC(=O)O)C(=O)N[C@@H]([C@@H](C)CC)C(=O)N[C@@H](CCC(=O)O)C(=O)N[C@@H](Cc2ccccc2)C(=O)N1)C(=O)N[C@@H](CCCNC(=N)N)C(=O)O (H-YCEIEFCYLIR-OH; disulfide 2-7) |  | Kd [2]: 284 µM; Kd [3]: 284 µM
4 | N=C(N)NCCC[C@H](NC(=O)[C@H](CCCNC(=N)N)NC(=O)[C@H](Cc1ccc(O)cc1)NC(=O)[C@@H]1CSSC[C@H](NC(=O)[C@@H](N)Cc2ccc(O)cc2)C(=O)N[C@@H](Cc2c[nH]c3ccccc23)C(=O)N[C@@H](CC(N)=O)C(=O)N[C@@H](CO)C(=O)N[C@@H](CC(=O)O)C(=O)N[C@@H](CS)C(=O)N[C@@H](CCC(=O)O)C(=O)N[C@@H](CS)C(=O)N1)C(=O)O (H-YCWNSDCECCYRR-OH; disulfide 2-10) |  | Kd [2]: 17.3 µM; Kd [3]: 17.3 µM
5 | Cc1cccc(C)c1NC(=O)C(Cc1c[nH]c2cc(F)ccc12)NC(=O)CCc1ccccc1 (racemic) | 89.4% | viability at 48 h, 10 µM [4]: 103%; Kd [2]: 3.5 µM; inhibition [5]: Dose-dependent effect; inhibition [6]: Dose-dependent effect; inhibition [7]: Dose-dependent effect; inhibition [8]: 100%
6 | Cc1cccc(C)c1NC(=O)C(Cc1c[nH]c2ccccc12)NC(=O)CCc1ccc(Cl)cc1 (racemic) | 89% | viability at 48 h, 10 µM [4]: 102%; Kd [2]: 3.1 µM; inhibition [5]: Dose-dependent effect; inhibition [6]: Dose-dependent effect; inhibition [7]: Dose-dependent effect; inhibition [8]: 100%
7 | Cc1cccc(C)c1NC(=O)C(Cc1c[nH]c2ccccc12)NC(=O)CCc1ccccc1 (racemic) [listing 1 of 2 here] |  | viability at 48 h, 10 µM [4]: 110%; Kd [2]: 2.7 µM
8 | CN(C)c1ccc(NC(=O)C(Cc2c[nH]c3ccccc23)NC(=O)CCc2ccccc2)cc1 (racemic) | 70.6% | 
9 | COc1ccc(CCC(=O)NC(Cc2c[nH]c3ccccc23)C(=O)Nc2c(C)cccc2C)cc1 (racemic) | 16.9% | 
10 | COc1ccc(NC(=O)C(Cc2c[nH]c3ccccc23)NC(=O)CCc2ccccc2)cc1 (racemic) | 59% | 
11 | COc1ccc2[nH]cc(CC(NC(=O)CCc3ccccc3)C(=O)Nc3c(C)cccc3C)c2c1 (racemic) | 84.4% | 
12 | COc1cccc(CCC(=O)NC(Cc2c[nH]c3ccccc23)C(=O)Nc2c(C)cccc2C)c1 (racemic) | 41.7% | 
13 | CS(=O)(=O)c1ccc(NC(=O)C(Cc2c[nH]c3ccccc23)NC(=O)CCc2ccccc2)cc1 (racemic) | 69.9% | 
14 | Cc1ccc(NC(=O)C(Cc2c[nH]c3ccccc23)NC(=O)CCc2ccccc2)cc1 (racemic) | 69.9% | 
15 | Cc1cccc(C)c1NC(=O)C(Cc1c[nH]c2ccc(F)cc12)NC(=O)CCc1ccccc1 (racemic) | 83.9% | 
16 | Cc1cccc(C)c1NC(=O)C(Cc1c[nH]c2ccccc12)NC(=O)CCC1CC1 (racemic) | 57.4% | 
17 | Cc1cccc(C)c1NC(=O)C(Cc1c[nH]c2ccccc12)NC(=O)CCC1CCCC1 (racemic) | 14% | 
18 | Cc1cccc(C)c1NC(=O)C(Cc1c[nH]c2ccccc12)NC(=O)CCC1CCCCC1 (racemic) | 35.4% | 
19 | Cc1cccc(C)c1NC(=O)C(Cc1c[nH]c2ccccc12)NC(=O)CCCCc1ccccc1 (racemic) | 82% | 
20 | Cc1cccc(C)c1NC(=O)C(Cc1c[nH]c2ccccc12)NC(=O)CCCc1ccccc1 (racemic) | 79.3% | 

Row | Structure (SMILES) | inhibition [1] | further results
21 | Cc1cccc(C)c1NC(=O)C(Cc1c[nH]c2ccccc12)NC(=O)CCc1ccc(F)cc1 (racemic) | 33.6% | 
22 | Cc1cccc(C)c1NC(=O)C(Cc1c[nH]c2ccccc12)NC(=O)CCc1cccc(Cl)c1 (racemic) | 69.5% | 
23 | Cc1cccc(C)c1NC(=O)C(Cc1c[nH]c2ccccc12)NC(=O)CCc1cccc(F)c1 (racemic) | 56.8% | 
24 | Cc1cccc(C)c1NC(=O)C(Cc1c[nH]c2ccccc12)NC(=O)CCc1ccccc1 (racemic) [listing 2 of 2 here] | 90.3% | inhibition [5]: Dose-dependent effect; inhibition [6]: Dose-dependent effect; inhibition [7]: Dose-dependent effect; inhibition [8]: 100%
25 | Cc1cccc(C)c1NC(=O)C(Cc1c[nH]c2ccccc12)NC(=O)CCc1cccnc1 (racemic) | 66.5% | 
26 | Cc1cccc(C)c1NC(=O)C(Cc1c[nH]c2ccccc12)NC(=O)CCc1cccs1 (racemic) | 65.4% | 
27 | Cc1cccc(C)c1NC(=O)C(Cc1c[nH]c2ccccc12)NC(=O)CCc1ccncc1 (racemic) | 41.4% | 
28 | Cc1cccc(C)c1NC(=O)C(Cc1c[nH]c2ccccc12)NC(=O)CCc1ccsc1 (racemic) | 52.2% | 
29 | Cc1cccc(C)c1NC(=O)C(Cc1c[nH]c2ccccc12)NC(=O)CCc1nccs1 (racemic) | 86.3% | 
30 | Cc1cccc(C)c1NC(=O)C(Cc1c[nH]c2ccccc12)NC(=O)Cc1ccccc1 (racemic) | 52.1% | 
31 | Cc1cccc(C)c1NC(=O)C(Cc1c[nH]c2ccccc12)NCCCCCc1ccccc1 (racemic) | 87.2% | 
32 | Cc1cccc(C)c1NC(=O)C(Cc1c[nH]c2ccccc12)NCCCCc1ccccc1 (racemic) | 83.3% | 
33 | Cc1cccc(C)c1NC(=O)C(Cc1c[nH]c2ccccc12)NCCc1ccccc1 (racemic) | 76.5% | 
34 | O=C(CCc1ccccc1)NC(Cc1c[nH]c2ccccc12)C(=O)Nc1ccc(C(F)(F)F)cc1 (racemic) | 72% | 
35 | O=C(CCc1ccccc1)NC(Cc1c[nH]c2ccccc12)C(=O)Nc1ccc(F)cc1 (racemic) | 70.3% | 
36 | O=C(CCc1ccccc1)NC(Cc1c[nH]c2ccccc12)C(=O)Nc1ccc(N2CCOCC2)cc1 (racemic) | 64.8% | 
37 | O=C(CCc1ccccc1)NC(Cc1c[nH]c2ccccc12)C(=O)Nc1ccccc1 (racemic) | 55.3% | 
38 | O=C(CCc1ccccc1)NC(Cc1c[nH]c2ccccc12)C(=O)Nc1ccccc1F (racemic) | 74% | 
39 | Cc1cccc(C)c1NC(=O)C(Cc1c[nH]c2ccccc12)NC(=O)CCc1ccccc1 (single isomer, unassigned; (+)) | Active | 
40 | Cc1cccc(C)c1NC(=O)C(Cc1c[nH]c2ccccc12)NC(=O)CCc1ccccc1 (single isomer, unassigned; (-)) | Active | 
